Screening data (PubChem BioAssay)
This is a sample that favours compounds with a hit; in the whole collection about 2.1% have one here.
Runt-CBFb FRET: inhibitors of RUNX1 Runt–CBFb binding, primary screen, biochemical, FRET, Cerulean-Runt, Venus-CBFb, uHTS; Runt-related transcription factor 1 (Homo sapiens) + Core-binding factor subunit beta …; Cerulean-Runt/Venus-CBFb FRET ratio 530/480, 1 h; inhibition, % at 20 µM; hit rate 0.46% among 220,000;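 active = inhibition over about 50% at 20 µM in the single-dose screen, limit read from the data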;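 note: 0% = DMSO wells and 100% = excess unlabeled CBFb competitor control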
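Measured by: fluorescence energy transfer, 422 nm excitation, 530/480 nm emission; Assay system: Cerulean-Runt domain; Medium: Tris pH 7.5 buffer with BSA; Measure: loss of energy transfer signal; Controls: 5 µM unlabeled CBFb as full-inhibition high control; Incubation: protein complex preformed 1 h, compound exposure 1 h, room temperature, dark.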
Runt-SMMHC FRET: inhibitors of RUNX1 Runt–CBFb-SMMHC binding, primary screen, biochemical, FRET, Cerulean-Runt, Venus-CBFb-SMMHC, uHTS | Runt-related transcription factor 1 (Homo sapiens) + Core-binding factor subunit beta … | Cerulean-Runt/Venus-CBFb-SMMHC FRET ratio 530/480, 1 h | inhibition, % at 20 µM | hit rate 0.74% among 220,000 | AID 1434, 2008;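 active = mean inhibition across duplicate retests at 20 µM reaching about 50%, limit read from the data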;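 note: 0% = DMSO wells and 100% = wells with excess untagged CBFb-SMMHC; inhibitors lower the FRET ratio by blocking Runt binding to CBFb-SMMHC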
Hck-Nef inh: inhibitors of Nef-activated human Hck kinase, primary screen, biochemical, Z-Lyte FRET, 384-well, Hck-YEEI | Tyrosine-protein kinase HCK (Homo sapiens), P08631 | inhibition, % at 20 µM | Recombinant Hck-YEEI plus Nef, Z-Lyte FRET kinase assay | hit rate 0.68% among 220,000;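 active = Hck-Nef kinase inhibition above about 50%, limit read from the data; inactive = inhibition below that limit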;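 note: 0% = DMSO with Hck plus Nef and 100% = Hck alone without Nef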
p97 inhibitor: inhibitors of human p97 ATPase, primary screen, biochemical. Transitional endoplasmic reticulum ATPase (Homo sapiens), P55072. recombinant p97 ATPase, Kinase-Glo ATP luminescence, 3 h. inhibition, % at 8 µM. hit rate 0.42% among 220,000; in the data active = inhibition above about 15%;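 note: 0% = DMSO vehicle and 100% = wells lacking enzyme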
Target sequence (P55072 whole entry, looked up): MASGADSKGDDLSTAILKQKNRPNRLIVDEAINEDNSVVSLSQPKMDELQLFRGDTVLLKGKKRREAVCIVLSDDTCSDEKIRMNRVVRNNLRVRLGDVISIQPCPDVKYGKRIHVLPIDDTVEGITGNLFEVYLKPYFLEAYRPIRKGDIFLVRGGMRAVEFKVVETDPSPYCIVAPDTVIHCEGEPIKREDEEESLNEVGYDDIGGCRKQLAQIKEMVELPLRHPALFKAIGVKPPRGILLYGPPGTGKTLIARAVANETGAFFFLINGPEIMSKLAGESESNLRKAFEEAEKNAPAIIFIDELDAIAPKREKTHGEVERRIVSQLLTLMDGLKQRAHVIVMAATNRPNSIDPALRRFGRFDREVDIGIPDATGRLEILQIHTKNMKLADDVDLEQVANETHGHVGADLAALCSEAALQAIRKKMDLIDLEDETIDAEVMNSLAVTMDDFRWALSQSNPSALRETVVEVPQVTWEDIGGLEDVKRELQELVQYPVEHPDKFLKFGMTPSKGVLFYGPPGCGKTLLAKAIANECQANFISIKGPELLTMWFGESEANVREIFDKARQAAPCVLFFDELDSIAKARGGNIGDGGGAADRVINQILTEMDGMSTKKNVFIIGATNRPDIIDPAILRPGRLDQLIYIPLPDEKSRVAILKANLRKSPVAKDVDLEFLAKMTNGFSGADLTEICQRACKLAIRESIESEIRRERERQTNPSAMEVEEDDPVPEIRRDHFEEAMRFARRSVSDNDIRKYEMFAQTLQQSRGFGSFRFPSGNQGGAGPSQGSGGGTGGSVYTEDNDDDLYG
RanGTP-Imp inh: inhibitors of RanGTP-importin-beta interaction, primary screen, biochemical, FRET, CFP-Ran, YFP-importin-beta, homogeneous | cell-free CFP-Ran/YFP-importin-beta FRET ratio | inhibition, % (concentration not given with the values) | hit rate 1.1% among 300,000 | AID 2216, 2009;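 active = more than half of the replicate wells show a fall in the fluorescence ratio signal beyond about 16%, limit read from the data, passing the limit was not always enough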;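 note: 0% = DMSO wells and 100% = Ran loaded with GDP instead of GTP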
TbHK1 inh: Trypanosoma brucei hexokinase 1 inhibitors, primary screen, biochemical, G6PDH-coupled NADH absorbance, MLSCN library; hexokinase 1 [Trypanosoma brucei]; inhibition, % at 10 µM; hit rate 0.11% among 220,000; recombinant TbHK1, G6PDH-coupled NADH A340; AID 1430, 2008;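 active = inhibition of 50% or more in the single-dose primary screen; inactive = inhibition below 50%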
YIC counter: YIC intramolecular FRET probe signal interference, dose response, counter-screen for RanGTP-importin-beta inhibitor project, biochemical, fluorescence FRET; shares compounds with RanGTP-Imp inh; Purified YIC probe, intramolecular FRET ratio YFP/CFP; IC50, µM; hit rate 40% among 1,000; AID 435026, 2010;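 active = fitted half-maximal inhibitory concentration no more than tenfold above the top dose tested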
Hck-Nef confirm: retest of Hck:Nef kinase inhibitor hits, confirmation, biochemical, Z-Lyte FRET, 384-well, p-Tyr peptide counterscreen | AID 463188, 2010 | Recombinant Hck-YEEI:Nef, Z-Lyte FRET kinase assay | hit rate 28% among 1,300 | shares compounds with Hck-Nef inh | calls only at 10 µM;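 active = average inhibition of at least 50%, with Z-scores no higher than 3 in both the phospho-tyrosine peptide and fluorescence counterscreens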
An asterisk follows results filed as active; i = inactive; ? = inconclusive; . = not tested or not shown.

SMILES | Runt-CBFb FRET | Runt-SMMHC FRET | Hck-Nef inh | p97 inhibitor | RanGTP-Imp inh | TbHK1 inh | YIC counter | others
CCOC(=O)CNc1ncc([N+](=O)[O-])cc1C#N | 2 | -1 | 0 | 0 | 20* | -33 | >50
CC1Cc2ccccc2N1Cc1cc(=O)c(OCC(=O)NCCc2ccccc2)co1 (stereo unspecified) | . | . | . | . | -2 | . | .
COc1ccc(Oc2nc3c(C)cccn3c(=O)c2/C=C(\C#N)C(N)=O)cc1 | 34 | 82* | 30 | 6 | 22* | -6 | 6*
O=[N+]([O-])c1ccc(S(=O)(=O)Nc2nnc(C3CCCCC3)s2)cc1 | . | . | . | . | 20* | . | >50
CC1(c2cc(C(F)(F)F)n3nc(C(=O)O)cc3n2)CC1 | -2 | -2 | 8 | -4 | -2 | -6 | .
Cc1ccnc(NS(=O)(=O)c2ccc(NC(=O)c3ccc(S(=O)(=O)N4CC(C)OC(C)C4)cc3)cc2)n1 (stereo unspecified) | 0 | -5 | 4 | 2 | -1 | -7 | .
O=c1c2ccccc2oc2cc(C#CC3(O)CCCCC3)ccc12 | . | . | . | . | -3 | . | .
O=Cc1ccc(N2Cc3ccccc3C2)cc1 | . | . | . | . | 18* | . | >50
COc1ccc(OC)c(CCNC(=O)c2cccc(NC3=NC4CS(=O)(=O)CC4S3)c2)c1 (stereo unspecified) | . | . | . | . | -3 | . | .
CCN(CC)c1ccc(/C=N/N2CCN(Cc3ccccc3Cl)CC2)cc1 | . | . | . | . | 2 | . | .
Cc1ccc(C)c2[nH]c(=O)c(CCNC(=O)c3ccc(S(=O)(=O)N(C)C)cc3)cc12 | -3 | 1 | 14 | 0 | 2 | -12 | .
O=C(CCN1C(=O)COc2ccccc21)N1CCCCC1 | 1 | 3 | 1 | -1 | 24* | -4 | >50
Fc1ccccc1N1CCN(c2nc3ccccc3n3nnnc23)CC1 | 13 | 22 | -1 | 6 | 17* | -3 | 27*
CCCCCNC(=O)C(C#N)c1nc2ccccc2nc1N1CC(C)OC(C)C1 (stereo unspecified) | . | . | 5 | 1 | . | 4 | .
CCCc1cc(=O)oc2c(CN3CCCC3)c(O)c(Cl)cc12 | 98* | 160* | 116* | 1 | 62* | -35 | 27* | Hck-Nef confirm=i
Cc1ccc(NC(=O)c2noc(C(C)C)c2[N+](=O)[O-])cc1 | -1 | 1 | -15 | -3 | -1 | -12 | .
CCCS(=O)(=O)c1nc(S(=O)(=O)c2ccc(C)cc2)c(NCc2ccccn2)s1 | 3 | 0 | 26 | 1 | 5 | -8 | .
COc1cc(S(=O)(=O)NCCCN2CCOCC2)ccc1Cl | 1 | 3 | -2 | 3 | 17* | -2 | >50
CSCC(C)N1CCC(N2CCC(C(=O)NCc3ccccn3)CC2)CC1 (stereo unspecified) | . | . | . | . | 19* | . | >50
O=C(c1cc2c(=O)n3ccccc3nc2s1)N1CCN(c2cccc(Cl)c2)CC1 | . | . | . | . | 29* | . | >50
CCCC12CN3CC(C)(CN(C1)C3c1ccc([N+](=O)[O-])o1)C2=O (stereo unspecified) | 0 | -5 | 2 | 8 | -2 | -27 | .
O=C(N/N=C/c1coc2ccccc2c1=O)c1ccccc1Br | 0 | 1 | 45 | -4 | -1 | -2 | .
O=C1C=C(Nc2ccc(Cl)cc2Cl)CC(c2ccco2)C1 (stereo unspecified) | 1 | 3 | 9 | 1 | 24* | -7 | >50
COc1ccc(-n2c(C)cc(/C=C3/SC(=S)N(C)C3=O)c2C)cc1 | -7 | -51 | 3 | 2 | 23* | -12 | >50
CSc1nccc(-c2sc(SC)c(C#N)c2-c2ccccc2)n1 | 2 | 2 | -11 | -8 | 1 | -1 | .
SMILES | Runt-CBFb FRET | Runt-SMMHC FRET | Hck-Nef inh | p97 inhibitor | RanGTP-Imp inh | TbHK1 inh | YIC counter | others
Cc1ncc(CO)c(/C=N/NC(=O)c2cc(Br)ccc2O)c1O | 1 | -25 | 9 | 2 | 2 | 1 | .
COc1cc2c(cc1NC(=S)Nc1cccc3ccccc13)oc1ccccc12 | 8 | 3 | 1 | 8 | 18* | -21 | >50
O=C(NCc1cccnc1)c1cccs1 | -2 | -2 | 25 | 2 | 0 | -1 | .
O=C(CCCO)NNc1c2ccccc2nc2ccccc12 | 14 | 17 | 23 | 3 | 25* | 2 | >50
CN(C)Cc1c(O)ccc2oc(Cc3ccccc3)cc12 | 1 | -4 | 1 | 1 | -1 | 6 | .
CC(C)NC(=O)/C(C#N)=C/c1ccc(N(C)C)o1 | -9 | -20 | 13 | 2 | 41* | -8 | 6.4*
O=C(CSc1nnc(NCc2ccccc2)s1)c1ccco1 | 0 | 2 | 0 | 1 | ? | 25 | .
Cc1ccc(-c2nnn(CC(=O)N(c3ccccc3)C(C(=O)NCC3CCCO3)c3ccc(Cl)cc3)n2)cc1 (stereo unspecified) | -4 | 1 | 1 | 0 | 21* | -7 | >50
COc1ccccc1/C=C(\NC(=O)c1ccc(OC)c(OC)c1)C(=O)Nc1cc([N+](=O)[O-])ccc1C | -4 | -1 | 8 | 4 | 12 | -7 | .
O=C(CCN1C(=O)/C(=C/c2ccccc2Cl)SC1=S)NCCCN1CCOCC1 | . | . | . | . | 0 | . | .
Cc1ccc2nc3c(cc2c1)c(NS(=O)(=O)c1ccccc1)nn3CC(C)C | -7 | -19 | 11 | -4 | -3 | -10 | .
CCN1C(=S)SC(=O)C1=C1C=C(C)N(Cc2ccco2)C(C)=C1 | 7 | 47 | -1 | 7 | 37* | 1 | 11*
C[C@H](O)c1[nH]c2cc(F)ccc2c1[C@H](C)O | . | . | . | . | 18* | . | >50
Nc1nnnn1CC(=O)N/N=C/c1cc([N+](=O)[O-])ccc1Cl | 0 | 2 | -3 | 8 | 0 | -2 | .
O=c1cc(CN2CCN(Cc3ccccc3)CC2)c2ccc(O)cc2o1 | . | . | . | . | 38* | . | 10*
